Assay outcomes deposited in PubChem by several laboratories.
NALP1 inh = inhibitors of NALP1 inflammasome in yeast; hit rate 0.61% among 280,000; inhibition, % at 10 µM; AID 2071; S. cerevisiae NALP1/ASC/caspase-1 growth, X-gal OD620, 72 h; in the data active means inhibition mostly above about 24%, no sharp cut-off; inactive means mostly below about 32%
ALR inh = inhibitors of human sulfhydryl oxidase ALR; P55789; purified ALR, DTT oxidation, H2O2 HRP-luminol luminescence; inhibition, % (concentration not given with the values); hit rate 3.8% among 290,000; AID 485317;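 active means mean replicate inhibition above about 79%, with every replicate also reaching it, limit read from the data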
PolyA inhibitor = inhibitors of polyadenylation in S. cerevisiae; S. cerevisiae SKY197-pL101 polyadenylation reporter, beta-gal luminescence; efflux-impaired pdr1/pdr3 knockout yeast; score 100 = 6 SD above DMSO; activity score, % at 12 µM; hit rate 0.02% among 300,000;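 active means lowest replicate activity score at least 50, where 100 means six control SD above control mean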;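 further: yeast exposed to compound for 9 h at 30 °C; higher score means more reporter readthrough which indicates perturbed polyadenylation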
Pemphigus Ab inh = human desmoglein-3 autoantibody binding inhibition | DSG3-coupled beads, scFv-anti-DSG3-GFP binding, flow cytometry; stronger effect = lower value | binding (percent of control), % at 10 µM | hit rate 0.48% among 310,000 | AID 588358;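 active means binding more than 3 SD below its plate's average and above zero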;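 further: hits lower antibody fragment binding to DSG3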
Arrestin-AP2 inh = human beta-arrestin and AP2 interaction inhibition | hit rate 0.31% among 340,000 | FITC-arrestin peptide / GST-AP2 beads, flow cytometry; AP2 beta2 appendage carries R879A mutation | inhibition, % at 10 µM;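 active means inhibition above a set limit, near 3 SD of compounds lacking own fluorescence, cut at about 54% in these data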;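 further: plate controls were DMSO wells for no effect and 5 µM unlabelled arrestin peptide for full effect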
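System: GST-tagged AP2 beta2-adaptin appendage (R879A) on 4 µm glutathione beads / Reagent: FITC-arrestin peptide, 50 nM / Detection: HyperCyt-sampled flow cytometry, FL1 channel, ex 488/em 535 nm / Timing: 12 min plus 1 h, RT / Buffer or medium: PBS plus Tween 20 (0.05%) and BSA (0.1%)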
NALP3 yeast inh = inhibitors of NALP3 inflammasome in yeast. Yeast reconstituted NLRP3/ASC/caspase-1, beta-gal luminescence, 24 h. inhibition, % at 10 µM. hit rate 0.39% among 330,000. AID 2825;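 active means inhibition of 50% or more; inactive means inhibition below 50%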;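 further: plate controls were induced DMSO wells for no effect and uninduced yeast grown without galactose for full effect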
NALP3 confirm = NALP3 inhibition confirmation in yeast; shares compounds with NALP3 yeast inh; yeast expressing human NALP3, luminescence; inhibition, % at 10 µM; hit rate 81% among 1,300; AID 435006; in the data active means inhibition above about 48%
Casp1 ASC ctr = caspase-1-ASC yeast counter-screen hit | shares compounds with NALP3 yeast inh | yeast expressing Caspase-1-ASC, luminescence counter screen | inhibition, % at 10 µM | hit rate 66% among 1,000 | AID 488784
NALP3 yeast rt = confirmation retest of NALP3 inhibitors in yeast. shares compounds with NALP3 yeast inh. yeast expressing human NALP3, luminescence read-out. inhibition, % at 10 µM. hit rate 53% among 1,000. AID 488794
* marks the source's active call; other numbers are inactive results; . = no result given. Only some compounds are listed: those with a hit (about 4.6% of all), similar ones and a draw of the others. Unless noted, no stated cut-off is given here; in the data, active means inhibition above about 50%; inactive means the rest.

SMILES | NALP1 inh | ALR inh | PolyA inhibitor | Pemphigus Ab inh | Arrestin-AP2 inh | NALP3 yeast inh | NALP3 confirm | Casp1 ASC ctr | NALP3 yeast rt
C[C@]12CCC(=O)C[C@H]1CC[C@@H]1[C@@H]2CC[C@]2(C)[C@@H](O)CC[C@@H]12 | . | . | . | . | . | 59.4* | 73.0* | . | .
CN(C)c1ccc(C=C2C(=O)NC(=S)NC2=O)cc1 | . | . | . | 89.2 | -7.8 | . | . | . | .
C[C@@H]1CN([C@H](C)CO)C(=O)c2c(c3ccccc3n2C)-c2ccccc2CO[C@H]1CN(C)Cc1ccc2c(c1)OCCN2C | . | . | . | 102.4 | . | . | . | . | .
N#CC1=C(N)Oc2c(c(=O)sc3ccccc23)C1c1ccncc1 (stereo not given) | 14.2 | 95.4* | -4.6 | . | 0.3 | -1.9 | . | . | .
C[C@]12CCC(OC(=O)CCC(=O)O)CC1=CCC1C2CC[C@]2(C)C(=O)CCC12 (stereo not given in full) | 19.3 | -7.8 | -2.9 | 114.1 | 31.4 | 58.5* | 66.0* | 56.7* | 48.1
COC(=O)C1=C(c2ccc(Cl)c(C(F)(F)F)c2)C[C@@H]2CC[C@H]1N2C(=O)NCc1ccco1 | . | -6.5 | . | 105.7 | 18.0 | -3.9 | . | . | .
c1cc2c(cc1N1CCCCC1)C1CC2CCN1 (stereo not given) | . | . | . | 107.6 | 18.5 | . | . | . | .
O=[N+]([O-])c1ccc(O)c([N+](=O)[O-])c1 | . | -4.8 | -5.7 | 92.1 | 9.8 | -9.5 | . | . | .
O=C1c2ccccc2C(=O)N1Cc1nc2ccccc2c(=O)n1-c1ccc(Br)cn1 | 37.6 | -15.7 | 2.4 | 105.8 | 1.8 | 61.4* | 73.7* | 35.4 | 34.5
O=[N+]([O-])c1ccc(N2CCCC2)c(F)c1Br | 23.4 | -0.9 | -24.3 | 95.3 | -4.1 | 52.2* | 59.8* | 71.5* | 61.8*
C/C(=N\Nc1ccccc1)c1c(O)[nH]c(=O)[nH]c1=O | . | -8.0 | 7.9 | 112.8 | -23.8 | 20.0 | . | . | .
CN1C(=O)/C(=C\c2ccc(N3CCCCCC3)cc2)C(=O)NC1=S | 15.9 | -12.3 | -18.6 | 163.3 | 15.2 | 18.0 | . | . | .
CC1=CC(C)CC(C)OC(=O)CC(c2ccc(O)cc2)NC(=O)C(Cc2c(Br)[nH]c3ccccc23)N(C)C(=O)C(C)NC(=O)C(C)C1 (stereo not given) | . | . | . | 85.4 | -0.5 | . | . | . | .
C1CN(P2(N3CC3)=NP(N3CC3)(N3CC3)=NP(N3CC3)(N3CC3)=N2)CCO1 (stereo not given) | . | . | . | 100.2 | . | . | . | . | .
c1ccc(CCN2CCCCC2)nc1 | . | . | . | 122.0 | 25.6 | . | . | . | .
C[C@H]1CC2C3CC=C4C[C@@H](O)CC[C@]4(C)C3CC[C@]2(C)[C@H]1O (stereo not given in full) | . | -1.1 | . | 113.5 | -20.6 | 53.9* | 48.4 | . | .
CC12CCC3C(CC=C4CC5(CCC43C)OCCO5)C1CCC2=O (stereo not given) | 15.0 | 0.9 | -15.3 | 105.5 | -10.3 | 62.4* | 74.9* | . | .
Oc1c(Br)c(Br)c(Br)c(Br)c1Br | . | 3.6 | . | 108.0 | 17.5 | 66.0* | 70.8* | 73.8* | 90.7*
O=[N+]([O-])c1cccc(NP(=O)(N2CC2)N2CC2)c1 | . | . | . | 110.3 | -3.9 | . | . | . | .
C[C@]12CCC3C(CC[C@H]4C[C@@H](O)CC[C@]34C)C1CCC2=O (stereo not given in full) | . | -14.3 | . | 96.1 | 17.9 | 64.0* | 66.2* | 62.9* | 43.6
